ERAP1 inh = blocks human ERAP1 aminopeptidase activity; Q9NZ08; recombinant ERAP1, Leu-AMC fluorescence, 60 min; inhibition, % at 10.7 µM; hit rate 0.15% among 340,000; AID 652197;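 active means mean replicate inhibition of at least 30%, or all replicates individually reaching that 30% level; inactive means mean below 30% and not every replicate reaching it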
Target sequence (Q9NZ08 whole entry, looked up): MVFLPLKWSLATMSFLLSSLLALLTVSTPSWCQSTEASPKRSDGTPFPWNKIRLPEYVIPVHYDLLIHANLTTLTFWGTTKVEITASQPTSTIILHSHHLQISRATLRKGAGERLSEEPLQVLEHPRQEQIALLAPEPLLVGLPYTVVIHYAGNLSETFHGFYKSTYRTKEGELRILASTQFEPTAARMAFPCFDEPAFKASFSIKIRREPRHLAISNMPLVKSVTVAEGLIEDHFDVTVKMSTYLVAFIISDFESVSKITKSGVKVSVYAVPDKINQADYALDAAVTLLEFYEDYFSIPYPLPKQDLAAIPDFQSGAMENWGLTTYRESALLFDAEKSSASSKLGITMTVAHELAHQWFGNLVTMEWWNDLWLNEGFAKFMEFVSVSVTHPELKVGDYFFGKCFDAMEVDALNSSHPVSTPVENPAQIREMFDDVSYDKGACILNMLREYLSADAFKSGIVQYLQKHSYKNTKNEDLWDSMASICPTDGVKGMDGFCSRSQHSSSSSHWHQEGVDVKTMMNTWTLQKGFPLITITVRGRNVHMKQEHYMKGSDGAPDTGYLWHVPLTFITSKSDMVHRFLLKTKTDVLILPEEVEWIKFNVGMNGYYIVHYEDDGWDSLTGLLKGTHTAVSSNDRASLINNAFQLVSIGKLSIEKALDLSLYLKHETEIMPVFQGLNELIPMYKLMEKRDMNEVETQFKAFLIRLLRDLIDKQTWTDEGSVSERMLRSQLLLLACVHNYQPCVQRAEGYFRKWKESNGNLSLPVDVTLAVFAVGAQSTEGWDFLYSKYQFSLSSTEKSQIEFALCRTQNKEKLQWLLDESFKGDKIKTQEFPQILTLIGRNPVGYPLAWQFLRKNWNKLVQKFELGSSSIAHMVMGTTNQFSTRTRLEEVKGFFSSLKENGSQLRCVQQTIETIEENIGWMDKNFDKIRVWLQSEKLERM
SIRT5 block = inhibitors of human sirtuin-5 desuccinylase; Q9NXA8; Purified SirT5, succinyl-peptide AMC, trypsin-coupled fluorescence; inhibition, % at 15 µM; hit rate 1.1% among 330,000; AID 652115; in the data active means inhibition above about 15%; inconclusive means no clear call, values can overlap the other calls
E-selectin induc = E-selectin induction on HUVECs. P16581. hit rate 0.37% among 260,000. AID 686992. activation, % at 7.58 µM. HUVEC E-selectin immunofluorescence imaging; normalized: neutral wells 0, TNF-alpha wells 100;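 active means mean E-selectin-positive cell signal at least 10% of the positive control, reached in at least 60% of replicates, without over 20% cell loss; inconclusive means no rule given, readout overlaps actives, possibly toxicity-flagged; inactive means the rest, including those meeting only one limit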
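Read-out basis: % PE-positive cells; Test system: HUVEC primary endothelial cells; Technique: immunofluorescence imaging; Dosing: single-point compound dose.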
PglD DTNB = blocks C. jejuni PglD acetyltransferase activity; purified PglD enzyme, DTNB colorimetric CoA detection; inhibition, % at 12.5 µM; hit rate 0.098% among 360,000; AID 602405; in the data active means inhibition above about 16%, passing the limit was not always enough; inconclusive means no clear call, values can overlap the other calls
DENV2 CPE = inhibitors of DENV2 cytopathic effect | DENV2-infected cells, cytopathic effect rescue, plate reader | CPE inhibition, % at 9.99 µM | hit rate 1.7% among 350,000; in the data active means CPE inhibition above about 20%, passing the limit was not always enough; inconclusive means no clear call, values can overlap the other calls; tested in BHK-21 cells
Numbers stand for hits; ! = a repeat was not active. Rows were chosen to be rich in hits. Some 2.5% of all compounds tested hit in one or more screens of this group.

For Cc1ccc([C@H]2C[C@H](n3cc(COC(=O)c4ccccc4)nn3)[C@@H](O)CN2C(=O)C2CCCCC2)cc1 the results were ERAP1 inh inactive, SIRT5 block inactive, E-selectin induc inactive, PglD DTNB inactive and DENV2 CPE 52.1.
O=C(Cc1ccc(NC(=O)C2CCCN(C(=O)C3CC3)C2)cc1)Nc1cccc(C(=O)N2CCCC2)c1 (stereo not drawn) was read as ERAP1 inh inactive, SIRT5 block inactive, E-selectin induc inactive, PglD DTNB inactive and DENV2 CPE 62.1.
`CCO[C@H]1OC(C(=O)NC2CC2)=C[C@@H](C2CCCCC2)[C@@H]1CCCO` gave ERAP1 inh inactive, SIRT5 block inactive, E-selectin induc inactive, PglD DTNB inactive and DENV2 CPE 23.
CCCC#Cc1ccc2c(c1)O[C@@H](CN(C)CCC)[C@@H](C)CN([C@@H](C)CO)S2(=O)=O was read as ERAP1 inh inactive, SIRT5 block inactive, E-selectin induc 85, PglD DTNB inactive and DENV2 CPE inactive.
`C[C@H](CO)N1C[C@H](C)[C@H](CN(C)Cc2ccc3c(c2)OCO3)Oc2ccc(NS(=O)(=O)c3cccs3)cc2CC1=O` gave ERAP1 inh inactive, SIRT5 block inactive, E-selectin induc inactive, PglD DTNB inactive and DENV2 CPE inactive.
COCCN1C(=O)/C(=C/c2ccc(OCc3ccc(C(=O)O)cc3)c(OC)c2)SC1=Nc1ccccc1 was read as E-selectin induc inactive and PglD DTNB inactive.
For COCC(=O)N1CC2(C1)[C@H](c1ccccc1)[C@@H](CO)N2Cc1ccccc1OC the results were ERAP1 inh inactive, SIRT5 block inactive, E-selectin induc inactive and DENV2 CPE inactive.
Screening O=C1COc2cc(ccc2[N+](=O)[O-])Oc2ccc(cc2Cl)C(=O)CCCCO1 returned ERAP1 inh inactive, SIRT5 block 18, E-selectin induc inactive, PglD DTNB inactive and DENV2 CPE inactive.
O=C(CCNS(=O)(=O)c1cccs1)Nc1nccs1 was read as PglD DTNB inactive.
Screening O=C(Nc1ccccc1)N1CCCCN2[C@H](C1)[C@@H](c1ccc(Br)cc1)[C@@H]2CO returned ERAP1 inh inactive, SIRT5 block inactive, E-selectin induc inactive, PglD DTNB inactive and DENV2 CPE inactive.
Screening COc1c2c(cc3oc(CO[C@@H]4O[C@H](CO)[C@@H](O)[C@H](O)[C@H]4O)cc(=O)c13)O[C@H](C(C)(C)O)C2 returned ERAP1 inh inactive, SIRT5 block inactive, E-selectin induc inactive, PglD DTNB inactive and DENV2 CPE 24.
O=S(=O)(c1ccccc1)N1CC[C@H]2[C@H](CO)Nc3ccc(C#Cc4cccc(F)c4)cc3[C@H]21 was read as ERAP1 inh inactive, SIRT5 block inactive, E-selectin induc inactive and DENV2 CPE 30.
`CCCCn1c(N)c(N(CC(C)C)C(=O)c2ccc(S(=O)(=O)N3CCCCC3)cc2)c(=O)[nH]c1=O` gave ERAP1 inh inactive, SIRT5 block inactive, E-selectin induc 57.9, PglD DTNB inactive and DENV2 CPE inactive.
`O=C1c2ccccc2S(=O)(=O)c2cc(C(=O)N3CCN(c4ccc(Cl)cn4)CC3)ccc21` gave ERAP1 inh inactive, SIRT5 block inactive, E-selectin induc inactive, PglD DTNB inactive and DENV2 CPE 42.4.
For CC(C)OC(=O)N(C)C[C@@H]1OCc2cn(nn2)CCCC(=O)N([C@H](C)CO)C[C@@H]1C the results were ERAP1 inh inactive, SIRT5 block inactive, E-selectin induc inactive, PglD DTNB inactive and DENV2 CPE 84.
Screening COc1ccc(NC(=O)Nc2ccc3c(c2)OC[C@@H](C)NC[C@H](C)[C@H](OC)CN(C)C3=O)cc1 returned ERAP1 inh inactive, SIRT5 block inactive, E-selectin induc inactive and DENV2 CPE 22.2.
CCOC(=O)C(NC(C)=O)(Nc1ccc(S(=O)(=O)Nc2ncccn2)cc1)C(F)(F)F (stereo not drawn) was read as ERAP1 inh inactive, SIRT5 block 19 and DENV2 CPE inactive.
`COc1cc(C(=O)NNC(=O)c2cc(-c3ccccc3)n[nH]2)cc(OC)c1C` gave ERAP1 inh inactive, SIRT5 block inactive, E-selectin induc inactive, PglD DTNB inactive and DENV2 CPE inactive.
For O=C(NCc1ccncc1)c1nc(-c2ccc(C(F)(F)F)cc2)no1 the results were ERAP1 inh inactive and SIRT5 block 19.
`CCC(=O)Nc1ccc2c(c1)C(=O)N(C)C[C@@H](OC)[C@@H](C)CN(CC1CCCCC1)[C@H](C)CO2` gave ERAP1 inh inactive, SIRT5 block inactive, E-selectin induc inactive, PglD DTNB inactive and DENV2 CPE inactive.
CC(C)NC(=O)N(C)C[C@@H]1OCCCC[C@H](C)Oc2ccc(NC(=O)Nc3ccc(F)cc3)cc2C(=O)N([C@@H](C)CO)C[C@H]1C was read as ERAP1 inh inactive, SIRT5 block inactive, E-selectin induc inactive, PglD DTNB inactive and DENV2 CPE 39.1.
`CC(C)(C)OC(=O)NCCCC[C@H](NC(=O)c1nc[nH]c1C(=O)NCC(=O)OCc1ccccc1)C(=O)OC(C)(C)C` gave ERAP1 inh inactive, SIRT5 block 24, PglD DTNB inactive and DENV2 CPE inactive.
Screening CCCN(C)C[C@H]1OCCCC[C@@H](C)Oc2ccc(NS(=O)(=O)c3ccc(OC)cc3)cc2C(=O)N([C@H](C)CO)C[C@@H]1C returned ERAP1 inh inactive, SIRT5 block inactive, E-selectin induc inactive, PglD DTNB inactive and DENV2 CPE 54.8.
For COCCN(Cc1ccc(C)cc1)C(=O)[C@@H](Cc1ccccc1)NC(=O)[C@H]1O[C@@H](n2ccc(=O)[nH]c2=O)[C@H](O)[C@@H]1O the results were ERAP1 inh inactive, SIRT5 block inactive, E-selectin induc inactive and DENV2 CPE inactive.
`Cc1nn(CCO)c2ncc(C(=O)c3cc(Cl)ccc3O)cc12` gave ERAP1 inh inactive, SIRT5 block inactive, E-selectin induc inactive, PglD DTNB inactive and DENV2 CPE inactive.
Screening COc1ccc2c3c([nH]c2c1)[C@@H](CO)N(C(C)=O)CC31CCN(Cc2cc(-c3ccccc3)on2)CC1 returned ERAP1 inh inactive, SIRT5 block inactive, E-selectin induc inactive and DENV2 CPE inactive.
CC(=O)Nc1ccc(S(=O)(=O)NCCSCc2c(Cl)cccc2Cl)cc1 was read as PglD DTNB inactive.
`O=C(Nc1ccccc1)N1CCCCN2[C@H](CO)[C@@H](c3ccc(C#CC4CC4)cc3)[C@@H]2C1` gave ERAP1 inh inactive, SIRT5 block inactive, E-selectin induc inactive, PglD DTNB inactive and DENV2 CPE inactive.

Compound activity from PubChem.
